# According to ChEMBL document CHEMBL1152173, “Synthesis and in vitro evaluation of the antifungal activities of dihydropyrimidinones” (2008):
# Activity calls are given as the source filed them. The rule behind the calls is not given here.
# Columns and labels:
# Trichoderma koningii [1] = assay: Antifungal activity against Trichoderma koningii assessed as radial growth at 3% after 48 hrs by poison food technique of Flack relative to control; type: functional
# In short: (§1)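 Acetone stock added to molten sterilized PDA to final 0.5–7%, plated in 90 mm dishes with compound-free plates as control. Each plate was inoculated with a 9 mm disc from a 4-day-old culture, incubated at 25 ± 1 °C, and colony diameter measured at 24 h intervals. % inhibition = (control − treatment)/control × 100; three replicates averaged.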
# Trichoderma koningii [2] = assay: Antifungal activity against Trichoderma koningii assessed as radial growth at 5% after 72 hrs by poison food technique of Flack relative to control; type: functional; in short: as §1
# Trichoderma hamatum [3] = assay: Antifungal activity against Trichoderma hamatum assessed as radial growth at 7% after 24 hrs by poison food technique of Flack; type: functional, organism-based
# In short: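 Poisoned-food method: acetone stock mixed into molten sterilized potato dextrose agar to final 0.5, 1, 3, 5 or 7%, poured into 90 mm plates. Plates were inoculated with a 9 mm mycelial disc from a 4-day-old pure culture and incubated at 25 ± 1 °C. Colony diameter (mm) was read every 24 h; mean of three replicates.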
# Trichoderma hamatum [4] = assay: Antifungal activity against Trichoderma hamatum assessed as radial growth at 7% after 48 hrs by poison food technique of Flack relative to control; type: functional; in short: as §1
# Trichoderma koningii [5] = assay: Antifungal activity against Trichoderma koningii assessed as radial growth at 5% after 48 hrs by poison food technique of Flack relative to control; type: functional; in short: as §1
# Aspergillus niger [6] = assay: Antifungal activity against Aspergillus niger assessed as radial growth at 1% after 72 hrs by poison food technique of Flack relative to control; type: functional
# Trichoderma hamatum [7] = assay: Antifungal activity against Trichoderma hamatum assessed as radial growth at 7% after 72 hrs by poison food technique of Flack relative to control; type: functional; in short: as §1
# Aspergillus niger [8] = assay: Antifungal activity against Aspergillus niger assessed as radial growth at 3% after 48 hrs by poison food technique of Flack relative to control; type: functional
# Aspergillus niger [9] = assay: Antifungal activity against Aspergillus niger assessed as radial growth at 3% after 72 hrs by poison food technique of Flack relative to control; type: functional
# Trichoderma hamatum [10] = assay: Antifungal activity against Trichoderma hamatum assessed as radial growth at 0.5% after 72 hrs by poison food technique of Flack relative to control; type: functional
# Aspergillus niger [11] = assay: Antifungal activity against Aspergillus niger assessed as radial growth at 0.5% after 48 hrs by poison food technique of Flack relative to control; type: functional
# Trichoderma koningii [12] = assay: Antifungal activity against Trichoderma koningii assessed as radial growth at 1% after 24 hrs by poison food technique of Flack relative to control; type: functional; in short: as §1
# Trichoderma koningii [13] = assay: Antifungal activity against Trichoderma koningii assessed as radial growth at 1% after 48 hrs by poison food technique of Flack relative to control; type: functional; in short: as §1
# Trichoderma koningii [14] = assay: Antifungal activity against Trichoderma koningii assessed as radial growth at 0.5% after 48 hrs by poison food technique of Flack relative to control; type: functional; in short: as §1
# Trichoderma hamatum [15] = assay: Antifungal activity against Trichoderma hamatum assessed as radial growth at 1% after 48 hrs by poison food technique of Flack relative to control; type: functional
# Trichoderma hamatum [16] = assay: Antifungal activity against Trichoderma hamatum assessed as radial growth at 7% after 24 hrs by poison food technique of Flack relative to control; type: functional; in short: as §1
# Trichoderma koningii [17] = assay: Antifungal activity against Trichoderma koningii assessed as radial growth at 3% after 24 hrs by poison food technique of Flack relative to control; type: functional; in short: as §1
# Trichoderma koningii [18] = assay: Antifungal activity against Trichoderma koningii assessed as radial growth at 3% after 72 hrs by poison food technique of Flack relative to control; type: functional; in short: as §1
# Aspergillus niger [19] = assay: Antifungal activity against Aspergillus niger; type: functional
# Trichoderma hamatum [20] = assay: Antifungal activity against Trichoderma hamatum assessed as radial growth at 1% after 24 hrs by poison food technique of Flack relative to control; type: functional
# Aspergillus niger [21] = assay: Antifungal activity against Aspergillus niger assessed as radial growth at 5% after 24 hrs by poison food technique of Flack relative to control; type: functional
# Trichoderma koningii [22] = assay: Antifungal activity against Trichoderma koningii assessed as radial growth at 7% after 72 hrs by poison food technique of Flack relative to control; type: functional; in short: as §1
# Aspergillus niger [23] = assay: Antifungal activity against Aspergillus niger assessed as radial growth at 7% after 48 hrs by poison food technique of Flack relative to control; type: functional
# Aspergillus niger [24] = assay: Antifungal activity against Aspergillus niger assessed as radial growth at 5% after 72 hrs by poison food technique of Flack relative to control; type: functional
# Aspergillus niger [25] = assay: Antifungal activity against Aspergillus niger assessed as radial growth at 1% after 48 hrs by poison food technique of Flack relative to control; type: functional
# Trichoderma hamatum [26] = assay: Antifungal activity against Trichoderma hamatum assessed as radial growth at 1% after 72 hrs by poison food technique of Flack relative to control; type: functional
# Trichoderma hamatum [27] = assay: Antifungal activity against Trichoderma hamatum assessed as radial growth at 5% after 24 hrs by poison food technique of Flack relative to control; type: functional; in short: as §1
# Aspergillus niger [28] = assay: Antifungal activity against Aspergillus niger assessed as radial growth at 1% after 24 hrs by poison food technique of Flack relative to control; type: functional
# Trichoderma hamatum [29] = assay: Antifungal activity against Trichoderma hamatum; type: functional
# Trichoderma koningii [30] = assay: Antifungal activity against Trichoderma koningii assessed as radial growth at 0.5% after 24 hrs by poison food technique of Flack relative to control; type: functional; in short: as §1
# Trichoderma koningii [31] = assay: Antifungal activity against Trichoderma koningii assessed as radial growth at 5% after 24 hrs by poison food technique of Flack relative to control; type: functional; in short: as §1
# Trichoderma hamatum [32] = assay: Antifungal activity against Trichoderma hamatum assessed as radial growth at 5% after 72 hrs by poison food technique of Flack relative to control; type: functional; in short: as §1
# Trichoderma koningii [33] = assay: Antifungal activity against Trichoderma koningii assessed as radial growth at 7% after 24 hrs by poison food technique of Flack relative to control; type: functional; in short: as §1
# Trichoderma hamatum [34] = assay: Antifungal activity against Trichoderma hamatum assessed as radial growth at 3% after 48 hrs by poison food technique of Flack relative to control; type: functional
# Trichoderma hamatum [35] = assay: Antifungal activity against Trichoderma hamatum assessed as radial growth at 3% after 72 hrs by poison food technique of Flack relative to control; type: functional
# Trichoderma hamatum [36] = assay: Antifungal activity against Trichoderma hamatum assessed as radial growth at 3% after 24 hrs by poison food technique of Flack relative to control; type: functional
# Trichoderma hamatum [37] = assay: Antifungal activity against Trichoderma hamatum assessed as radial growth at 0.5% after 48 hrs by poison food technique of Flack relative to control; type: functional
# Aspergillus niger [38] = assay: Antifungal activity against Aspergillus niger assessed as radial growth at 0.5% after 24 hrs by poison food technique of Flack relative to control; type: functional
# Trichoderma hamatum [39] = assay: Antifungal activity against Trichoderma hamatum assessed as radial growth at 0.5% after 24 hrs by poison food technique of Flack relative to control; type: functional
# Aspergillus niger [40] = assay: Antifungal activity against Aspergillus niger assessed as radial growth at 5% after 48 hrs by poison food technique of Flack relative to control; type: functional
# Aspergillus niger [41] = assay: Antifungal activity against Aspergillus niger assessed as radial growth at 3% after 24 hrs by poison food technique of Flack relative to control; type: functional
# Trichoderma koningii [42] = assay: Antifungal activity against Trichoderma koningii assessed as radial growth at 1% after 72 hrs by poison food technique of Flack relative to control; type: functional; in short: as §1
# Trichoderma hamatum [43] = assay: Antifungal activity against Trichoderma hamatum assessed as radial growth at 5% after 48 hrs by poison food technique of Flack relative to control; type: functional; in short: as §1
# Trichoderma koningii [44] = assay: Antifungal activity against Trichoderma koningii assessed as radial growth at 7% after 48 hrs by poison food technique of Flack relative to control; type: functional; in short: as §1
smiles,measurement,setting,value
CCOC(=O)C1=C(C)NC(=O)NC1c1ccccc1 (stereo not drawn),inhibition (INH),Trichoderma koningii [1],62.31%
same,inhibition (INH),Trichoderma koningii [2],91.53%
same,Activity,Trichoderma hamatum [3],Active
same,inhibition (INH),Trichoderma hamatum [4],100%
same,inhibition (INH),Trichoderma koningii [5],100%
same,inhibition (INH),Aspergillus niger [6],0%
same,inhibition (INH),Trichoderma hamatum [7],100%
same,inhibition (INH),Aspergillus niger [8],52.83%
same,inhibition (INH),Aspergillus niger [9],54.34%
same,inhibition (INH),Trichoderma hamatum [10],2.46%
same,inhibition (INH),Aspergillus niger [11],0%
same,inhibition (INH),Trichoderma koningii [12],12.09%
same,inhibition (INH),Trichoderma koningii [13],20.63%
same,inhibition (INH),Trichoderma koningii [14],18.25%
same,inhibition (INH),Trichoderma hamatum [15],21.94%
same,inhibition (INH),Trichoderma hamatum [16],100%
same,inhibition (INH),Trichoderma koningii [17],100%
same,inhibition (INH),Trichoderma koningii [18],70.18%
same,MIC,Aspergillus niger [19],0.025 µg/mL
same,inhibition (INH),Trichoderma hamatum [20],24.96%
same,inhibition (INH),Aspergillus niger [21],84.72%
same,inhibition (INH),Trichoderma koningii [22],95.52%
same,inhibition (INH),Aspergillus niger [23],79.36%
same,inhibition (INH),Aspergillus niger [24],73.29%
same,inhibition (INH),Aspergillus niger [25],0%
same,inhibition (INH),Trichoderma hamatum [26],12.34%
same,inhibition (INH),Trichoderma hamatum [27],100%
same,inhibition (INH),Aspergillus niger [28],30.55%
same,MIC,Trichoderma hamatum [29],0.025 µg/mL
same,inhibition (INH),Trichoderma koningii [30],5.66%
same,inhibition (INH),Trichoderma koningii [31],100%
same,inhibition (INH),Trichoderma hamatum [32],93.2%
same,inhibition (INH),Trichoderma koningii [33],100%
same,inhibition (INH),Trichoderma hamatum [34],72.02%
same,inhibition (INH),Trichoderma hamatum [35],63.38%
same,inhibition (INH),Trichoderma hamatum [36],82.12%
same,inhibition (INH),Trichoderma hamatum [37],32.99%
same,inhibition (INH),Aspergillus niger [38],0%
same,inhibition (INH),Trichoderma hamatum [39],11.32%
same,inhibition (INH),Aspergillus niger [40],81.17%
same,inhibition (INH),Aspergillus niger [41],69.44%
same,inhibition (INH),Trichoderma koningii [42],10.86%
same,inhibition (INH),Trichoderma hamatum [43],96.89%
same,inhibition (INH),Trichoderma koningii [44],100%
CCOC(=O)C1=C(C)NC(=O)NC1c1ccccc1O (stereo not drawn),inhibition (INH),Trichoderma koningii [1],38.81%
same,inhibition (INH),Trichoderma koningii [2],55.7%
same,Activity,Trichoderma hamatum [3],Active
same,inhibition (INH),Trichoderma hamatum [4],100%
same,inhibition (INH),Trichoderma koningii [5],70.83%
same,inhibition (INH),Aspergillus niger [6],16.07%
same,inhibition (INH),Trichoderma hamatum [7],96.78%
same,inhibition (INH),Aspergillus niger [8],64.58%
same,inhibition (INH),Aspergillus niger [9],60.71%
same,inhibition (INH),Trichoderma hamatum [10],0%
same,inhibition (INH),Aspergillus niger [11],34.75%
same,inhibition (INH),Trichoderma koningii [12],0%
same,inhibition (INH),Trichoderma koningii [13],5.2%
same,inhibition (INH),Trichoderma koningii [14],0%
same,inhibition (INH),Trichoderma hamatum [15],22.44%
same,inhibition (INH),Trichoderma hamatum [16],100%
same,inhibition (INH),Trichoderma koningii [17],50.72%
same,inhibition (INH),Trichoderma koningii [18],25.16%
same,MIC,Aspergillus niger [19],0.025 µg/mL
same,inhibition (INH),Trichoderma hamatum [20],21.05%
same,inhibition (INH),Aspergillus niger [21],40%
same,inhibition (INH),Trichoderma koningii [22],97.31%
same,inhibition (INH),Aspergillus niger [23],100%
same,inhibition (INH),Aspergillus niger [24],66.07%
same,inhibition (INH),Aspergillus niger [25],17.75%
same,inhibition (INH),Trichoderma hamatum [26],15.84%
same,inhibition (INH),Trichoderma hamatum [27],89.47%
same,inhibition (INH),Aspergillus niger [28],0%
same,MIC,Trichoderma hamatum [29],0.025 µg/mL
same,inhibition (INH),Trichoderma koningii [30],0%
same,inhibition (INH),Trichoderma koningii [31],79.71%
same,inhibition (INH),Trichoderma hamatum [32],95.07%
same,inhibition (INH),Trichoderma koningii [33],100%
same,inhibition (INH),Trichoderma hamatum [34],68.75%
same,inhibition (INH),Trichoderma hamatum [35],59.1%
same,inhibition (INH),Trichoderma hamatum [36],63.84%
same,inhibition (INH),Trichoderma hamatum [37],0%
same,inhibition (INH),Aspergillus niger [38],0%
same,inhibition (INH),Trichoderma hamatum [39],0%
same,inhibition (INH),Aspergillus niger [40],65.66%
same,inhibition (INH),Aspergillus niger [41],37.6%
same,inhibition (INH),Trichoderma koningii [42],0.67%
same,inhibition (INH),Trichoderma hamatum [43],94.23%
same,inhibition (INH),Trichoderma koningii [44],100%
